The target in assay [1] is T1, Adrenergic receptor alpha-1 (Rattus norvegicus, UniProt P15823+P23944+P43140).
T1 sequence (P15823 whole entry): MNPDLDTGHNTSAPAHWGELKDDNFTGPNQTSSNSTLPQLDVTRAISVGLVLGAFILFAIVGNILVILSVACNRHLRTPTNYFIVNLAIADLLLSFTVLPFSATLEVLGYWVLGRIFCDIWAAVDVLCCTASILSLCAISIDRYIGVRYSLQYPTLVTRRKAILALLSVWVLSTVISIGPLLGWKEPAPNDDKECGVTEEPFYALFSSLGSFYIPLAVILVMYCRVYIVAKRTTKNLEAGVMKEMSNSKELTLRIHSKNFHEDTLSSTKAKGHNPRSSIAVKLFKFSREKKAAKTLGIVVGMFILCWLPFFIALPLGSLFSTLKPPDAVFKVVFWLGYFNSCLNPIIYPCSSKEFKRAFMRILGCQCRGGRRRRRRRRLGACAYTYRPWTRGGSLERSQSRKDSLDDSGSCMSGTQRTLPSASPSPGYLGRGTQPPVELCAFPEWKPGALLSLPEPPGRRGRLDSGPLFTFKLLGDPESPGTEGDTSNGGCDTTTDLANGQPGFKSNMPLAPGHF
T1 sequence (P23944 whole entry): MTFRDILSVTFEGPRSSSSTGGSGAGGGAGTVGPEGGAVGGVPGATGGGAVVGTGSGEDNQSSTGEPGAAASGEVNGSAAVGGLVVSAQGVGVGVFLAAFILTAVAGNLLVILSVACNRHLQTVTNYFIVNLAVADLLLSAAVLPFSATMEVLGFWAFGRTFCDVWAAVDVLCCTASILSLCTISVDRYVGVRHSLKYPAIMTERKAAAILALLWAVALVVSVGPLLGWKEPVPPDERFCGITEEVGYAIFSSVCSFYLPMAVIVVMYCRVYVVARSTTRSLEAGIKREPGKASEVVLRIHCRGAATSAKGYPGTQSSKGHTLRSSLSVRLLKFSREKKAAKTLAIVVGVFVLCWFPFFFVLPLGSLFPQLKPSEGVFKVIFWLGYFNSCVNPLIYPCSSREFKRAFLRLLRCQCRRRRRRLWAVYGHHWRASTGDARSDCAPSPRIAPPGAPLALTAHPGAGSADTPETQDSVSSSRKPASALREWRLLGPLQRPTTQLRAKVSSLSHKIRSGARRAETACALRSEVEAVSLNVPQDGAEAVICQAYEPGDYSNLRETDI
T1 sequence (P43140 whole entry): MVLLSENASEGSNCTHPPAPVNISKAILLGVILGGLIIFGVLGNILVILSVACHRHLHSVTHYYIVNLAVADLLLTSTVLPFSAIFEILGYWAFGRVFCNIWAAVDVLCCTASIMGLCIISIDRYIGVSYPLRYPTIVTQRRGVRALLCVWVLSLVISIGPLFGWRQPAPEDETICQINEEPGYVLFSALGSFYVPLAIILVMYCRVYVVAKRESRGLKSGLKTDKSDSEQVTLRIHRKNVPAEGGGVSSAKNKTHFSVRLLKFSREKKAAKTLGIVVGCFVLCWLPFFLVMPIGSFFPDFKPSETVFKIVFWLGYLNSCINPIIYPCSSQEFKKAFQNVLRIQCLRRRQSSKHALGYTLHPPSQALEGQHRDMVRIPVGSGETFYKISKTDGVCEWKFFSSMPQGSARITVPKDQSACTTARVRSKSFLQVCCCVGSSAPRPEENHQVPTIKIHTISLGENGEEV
Kind of assay: Displacement of [3H]prazosin from Alpha-1 adrenergic receptor of whole rat brain membranes. It counts as cell membranes, Membrane. Put shortly: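 α1 adrenoceptor binding measured as displacement of [3H]prazosin from whole rat brain membranes. Five test-drug concentrations spanning three decades in triplicate, two full curves; IC50 from log concentration-effect curves, logarithmic mean of at least two determinations.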

The target of assay [2] is Serotonin 2 (5-HT2) receptor (Rattus norvegicus, UniProt P30994+P08909+P14842). Kind of assay: Displacement of [3H]ketanserin from 5-hydroxytryptamine 2 receptor from rat cortical membranes. It counts as cell membranes, Membrane. Put shortly:
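[3H]ketanserin displacement from rat cortical membranes (5-HT2). Five concentrations across three decades in triplicate, two full curves; IC50 estimated on a log-concentration scale, given as logarithmic mean of at least two determinations.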

Another assay addresses D(2) dopamine receptor (Rattus norvegicus, UniProt P61169). Kind of assay: Displacement of [3H]-spiperone from Dopamine receptor D2 from rat striatal membranes. It counts as cell membranes, Membrane. An outline of the steps:
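[3H]spiperone displacement from rat striatal membranes (D2). Five test-drug concentrations over three decades, in triplicate, two full curves; IC50 from log concentration-effect curves, reported as logarithmic mean of at least two determinations.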

The next assay relates to Rattus norvegicus. Description: Compound was evaluated for the inhibition of quipazine-induced head twitches after 2 h (administered subcutaneously). It counts as functional. The following applies: sc.

As usually defined, the IC50 is the point on the concentration scale where inhibition reaches its midpoint. Low readings indicate greater potency, high ones weaker potency. For orientation: ED50 means the midpoint of the dose-response relation. A high value points to a need for a large dose.

Sequence of D(2) dopamine receptor (P61169 whole entry): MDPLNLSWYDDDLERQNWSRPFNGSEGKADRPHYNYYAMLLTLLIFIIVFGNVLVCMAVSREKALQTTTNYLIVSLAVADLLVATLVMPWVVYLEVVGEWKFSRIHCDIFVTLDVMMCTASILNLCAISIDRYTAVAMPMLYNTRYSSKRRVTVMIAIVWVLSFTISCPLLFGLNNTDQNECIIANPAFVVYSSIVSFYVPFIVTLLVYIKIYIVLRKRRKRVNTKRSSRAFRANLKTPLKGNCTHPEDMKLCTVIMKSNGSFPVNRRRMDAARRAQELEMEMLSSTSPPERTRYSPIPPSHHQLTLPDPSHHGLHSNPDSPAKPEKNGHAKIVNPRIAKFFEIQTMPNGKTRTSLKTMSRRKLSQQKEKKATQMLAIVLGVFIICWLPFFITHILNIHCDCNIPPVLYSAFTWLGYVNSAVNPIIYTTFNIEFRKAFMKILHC

`Cc1ccc2c(C3CCN(CCN4CCN(C(C)C)C4=O)CC3)cn(-c3cccc(F)c3)c2c1`: the half-inhibitory concentration (IC50) was determined as 670 nM in assay [1] and 11 nM in assay [2].

For the compound `Cc1ccc2c(C3CCN(CCN4CCN(C(C)C)C4=O)CC3)cn(-c3ccc(Cl)cc3)c2c1`, the IC50 in assay [1] is recorded as 450 nM; in assay [2], 6 nM.

`Cc1ccc2c(C3CCN(CCNC(=O)N(C)C)CC3)cn(-c3ccc(F)cc3)c2c1`: the IC50 in assay [1] came out at 22 nM; on D(2) dopamine receptor it was 38 nM; in assay [2] it was 2.6 nM.

For the compound `CC(C)N1CCN(CCN2CCC(c3cn(-c4ccc(F)cc4)c4cc(C(F)(F)F)ccc34)CC2)C1=O`, the IC50 in assay [1] is 91 nM; in assay [2] it was 2.9 nM.

Take `Cc1ccc2c(C3CCN(CCNC(=O)NC(C)C)CC3)cn(-c3ccc(F)cc3)c2c1`: the IC50 came out at 76 nM in assay [1] and 1.8 nM in assay [2].

`CC(C)N1CCN(CCN2CCC(c3c[nH]c4cc(Cl)ccc34)CC2)C1=O`: the results for the IC50 (in assay [1]; at D(2) dopamine receptor; in assay [2]) were 34 nM, 200 nM and 66 nM, respectively.

For the compound `CN(C)C(=O)NCCN1CCC(c2cn(-c3ccc(F)cc3)c3cc(Cl)ccc23)CC1`, the results for the IC50 (in assay [1]; at D(2) dopamine receptor; in assay [2]) were 29 nM, 27 nM and 1.3 nM, respectively.

Turning to `Cc1ccc2c(C3CCN(CCN4CCN(C(C)C)C4=O)CC3)cn(-c3ccccc3F)c2c1`, the IC50 in assay [1] amounted to 370 nM; in assay [2] it was 2.5 nM.

Take `Cc1ccc2c(C3CCN(CCN4CCN(C(C)C)C4=O)CC3)c[nH]c2c1`: the figures for the 50% inhibitory concentration (IC50) (in assay [1]; on D(2) dopamine receptor; in assay [2]) were 27 nM, 590 nM and 60 nM, respectively. In addition, in the assay on Rattus norvegicus, the ED50 was over 0.84 µmol/kg.

Consider `CC(C)N1CCN(CCN2CCC(c3cn(-c4ccccc4F)c4cc(Cl)ccc34)CC2)C1=O`, for which the results for the IC50 in assay [1] and in assay [2] were 120 nM and 3.7 nM, respectively.

Regarding `Cc1c(C2=CCN(CCN3CCNC3=O)CC2)c2ccccc2n1-c1ccc(F)cc1`, the 50% inhibitory concentration (IC50) in assay [1] was 23 nM; at D(2) dopamine receptor, 160 nM; in assay [2] it was 1.1 nM.

Regarding `Cc1ccc2c(C3CCN(CCN4CCNC4=O)CC3)cn(-c3ccc(F)cc3)c2c1`, the IC50 in assay [1] is 24 nM; in assay [2], 0.82 nM.

Regarding `CC(C)N1CCN(CCN2CCC(c3cn(-c4ccc(F)cc4)c4cc(F)ccc34)CC2)C1=O`, the IC50 in assay [1] was 13 nM; on D(2) dopamine receptor, 28 nM; in assay [2], 1.3 nM.

Regarding `CC(C)c1ccc2c(C3CCN(CCN4CCNC4=O)CC3)cn(-c3ccc(F)cc3)c2c1`, the IC50 in assay [1] worked out at 250 nM; on D(2) dopamine receptor, 2600 nM; in assay [2], 18 nM.

`O=C1NCCN1CCN1CCC(c2cn(-c3ccc(F)cc3)c3cc(Cl)ccc23)CC1`: the 50% inhibitory concentration (IC50) in assay [1] was 9.6 nM; on D(2) dopamine receptor it was 56 nM; in assay [2], 1.4 nM.

Turning to `Cc1ccc2c(C3CCN(CCN4CCN(C(C)C)C4=O)CC3)cn(-c3cccc(C(F)(F)F)c3)c2c1`, the IC50 in assay [2] stood at 150 nM.

With `O=C1NCCN1CCN1CCC(c2cn(-c3ccc(F)cc3)c3cc(C(F)(F)F)ccc23)CC1`, the figures for the IC50 (in assay [1]; at D(2) dopamine receptor; in assay [2]) were 33 nM, 260 nM and 1.7 nM, respectively.

As for `CC(C)N1CCN(CCN2CCC(c3cn(-c4ccccc4)c4cc(Cl)ccc34)CC2)C1=O`, the results for the IC50 (in assay [1]; on D(2) dopamine receptor; in assay [2]) were 39 nM, 290 nM and 4.5 nM, respectively.

For the origin of these results see ChEMBL document CHEMBL1125563, “Selective, centrally acting serotonin 5-HT2 antagonists. 1. 2- and 6-substituted 1-phenyl-3-(4-piperidinyl)-1H-indoles” (J Med Chem, 1992).
